Screening results deposited in PubChem by several laboratories.
IMP-1 inhibitor: inhibitors of Pseudomonas aeruginosa IMP-1 metallo-beta-lactamase; 290,000 tested, 0.45% active; purified IMP-1, nitrocefin hydrolysis, epi-absorbance fluorescence; AID 1556; inhibition, % at 5.6 µM;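 active means inhibition above the mean plus 3 SD of all compounds in the same screening run, cut at about 4.5% in these data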;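 further: 0% = IMP-1 with DMSO and 100% = DMSO wells lacking enzyme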
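Test system: recombinant IMP-1 enzyme, purified / Medium: HEPES buffer pH 7.1 with ZnSO4 and Brij 35 / Doses: single dose, 5.6 µM / Times: 25 °C, 15 min preincubation, 25 min reaction / Detection: Epi-absorbance via hydrolysed-nitrocefin quenching of white-plate fluorescence, 480/530 nm, EDTA stop / Evaluation: percent inhibition from optical density relative to buffer-blank wells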
PvdQ inh: blocks Pseudomonas aeruginosa PvdQ acylase activity. purified PvdQ acylase, fluorescence plate reader. inhibition, % at 10 µM. 340,000 tested, 0.063% active; in the data active means inhibition above about 30%, passing the limit was not always enough; inconclusive means no clear call, values can overlap the other calls;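 further: 0% = vehicle neutral wells and 100% = reference inhibitor wells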
FID counter: counter-screen for HCV NS3 helicase inhibitors: DNA intercalator displacement | 290,000 tested, 0.17% active | DNA fluorescent intercalator displacement, fluorescence | inhibition, % at 7.9 µM; in the data active means inhibition above about 37%;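 further: 0% = vehicle and 100% = reference compound; higher means more ethidium bromide displaced from hairpin DNA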
RAD54 branch: RAD54 (human) branch migration inhibition; inhibition, % at 10.4 µM; RAD54 Holliday junction branch migration, FAM/BHQ fluorescence; Q92698; 360,000 tested, 0.14% active;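 active means mean normalized replicate activity at least 40 and at least half of replicates scoring 40 or more; inconclusive means only one of the two criteria met; inactive means mean below 40 and under half of replicates reaching 40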;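 further: 0% = median of neutral control wells and 100% = median of positive control wells; inhibitors cause a drop in the FAM fluorescence signal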
Target sequence (Q92698 whole entry, looked up): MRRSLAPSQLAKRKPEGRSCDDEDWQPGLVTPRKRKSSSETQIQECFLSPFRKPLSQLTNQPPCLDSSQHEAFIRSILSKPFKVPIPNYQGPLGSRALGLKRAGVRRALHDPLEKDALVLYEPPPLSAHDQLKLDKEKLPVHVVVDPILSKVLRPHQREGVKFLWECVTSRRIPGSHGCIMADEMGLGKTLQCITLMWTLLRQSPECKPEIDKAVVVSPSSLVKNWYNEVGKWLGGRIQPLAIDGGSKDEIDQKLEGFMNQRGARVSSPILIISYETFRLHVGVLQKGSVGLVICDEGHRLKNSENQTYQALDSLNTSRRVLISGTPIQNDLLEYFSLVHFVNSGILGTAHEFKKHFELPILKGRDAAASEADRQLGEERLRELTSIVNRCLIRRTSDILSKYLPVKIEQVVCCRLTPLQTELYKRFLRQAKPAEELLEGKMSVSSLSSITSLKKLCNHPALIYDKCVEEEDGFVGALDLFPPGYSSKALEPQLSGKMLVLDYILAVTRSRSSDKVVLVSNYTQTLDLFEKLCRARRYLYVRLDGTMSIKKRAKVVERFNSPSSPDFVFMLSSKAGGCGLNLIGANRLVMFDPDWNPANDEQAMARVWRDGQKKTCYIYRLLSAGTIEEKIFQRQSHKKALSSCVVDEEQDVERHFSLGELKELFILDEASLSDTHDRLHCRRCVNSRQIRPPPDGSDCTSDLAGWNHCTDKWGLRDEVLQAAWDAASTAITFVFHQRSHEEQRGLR
VIM-2 inh: blocks Pseudomonas aeruginosa VIM-2 metallo-beta-lactamase; purified VIM-2, nitrocefin hydrolysis, epi-absorbance fluorescence; inhibition, % at 5.6 µM; 290,000 tested, 0.89% active; AID 1527;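 active means inhibition above the mean of all tested compounds plus 3 SD, cutoff set per screening run, cut at about 7.5% in these data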;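 further: red hydrolysis product quenches plate fluorescence so inhibitors raise well fluorescence; 0% = enzyme with DMSO and 100% = DMSO without enzyme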
The depositor's hits bear a star; ? = inconclusive; . = not tested or not shown. Sampled rows, rich in hits. Any-hit rate of the full collection: about 1%.

SMILES	IMP-1 inhibitor	PvdQ inh	FID counter	RAD54 branch	VIM-2 inh
Cc1cc(=O)oc2cc(NC(=O)c3ccc(OC(F)F)cc3)ccc12	8.7*	-14	-3	0	1
C[C@@H]1CN([C@H](C)CO)C(=O)c2cc(NC(=O)CCCN(C)C)ccc2O[C@@H]1CN(C)CC1CCCCC1	.	.	.	7	.
CN(C[C@@H]1[C@H](c2ccccc2)[C@H](CO)N1Cc1ccccn1)S(C)(=O)=O	.	.	.	-2	.
C[C@H](CO)N1C[C@H](C)[C@H](CN(C)S(=O)(=O)c2ccc(Cl)cc2)OCCCC[C@H](C)Oc2ccc(NS(C)(=O)=O)cc2C1=O	.	.	.	2	.
CO[C@H]1CN(C)C(=O)c2cc(NC(=O)C3CC3)ccc2OC[C@H](C)N(C)C[C@@H]1C	.	.	.	-21	.
COC(=O)C[C@H]1C[C@@H]2c3cc(NC(=O)Nc4ccc(F)cc4)ccc3O[C@@H]2[C@H](CO)O1	.	.	.	5	.
C[C@H](CO)N1C[C@H](C)[C@H](CN(C)C(=O)Nc2ccc(F)cc2)Oc2ccc(NC(=O)Nc3ccc(F)cc3)cc2C1=O	.	.	.	10	.
Cc1ccc(S(=O)(=O)N[C@@H]2CC[C@@H](CC(=O)NCc3ccccc3F)O[C@H]2CO)cc1	.	.	.	-5	.
Cc1cc(NC(=O)CSc2n[nH]c(=O)[nH]c2=O)ccc1Br	0	-5	-2	.	-1
Cc1ccc(C)c(NC(=S)NCCc2ccc(F)cc2)c1	20*	-2	-8	2	-2
O=C(Nc1cccc(F)c1)N1CCCCN2[C@@H](CO)[C@H](c3ccc(C#Cc4ccccc4)cc3)[C@@H]2C1	.	.	.	7	.
Cn1c(-c2ccc(Br)o2)nc2ccccc21	1	20	-2	3	3
COc1cccc2c1C(=O)c1c(O)c3c(c(O)c1C2=O)C[C@@](O)(C(C)=O)C[C@@H]3O[C@H]1C[C@H](N)[C@H](O)[C@H](C)O1	2	-7	36	-111	19*
C[n+]1ccc(/C=C/c2c[nH]c3ccc(F)cc23)cc1	4.6*	-14	29	-242	6
C[C@@H]1CN([C@@H](C)CO)C(=O)Cc2cc(NS(=O)(=O)c3cccs3)ccc2O[C@@H]1CN(C)S(C)(=O)=O	.	.	.	9	.
CC1(C)Cc2c(c(N3CCCC3)nc3sc4c(N5CCN(CCO)CC5)ncnc4c23)CO1	0	-6	7	25	5
N#Cc1ccccc1Cn1c(=O)n(Cc2ccc(C(=O)NCc3ccco3)cc2)c(=O)c2sccc21	7.0*	-11	-19	8	-1
c1ccc2c(c1)OC(CCCN1CCCCC1)c1ccccc1S2 (stereo not given)	-5	-3	38*	14	-3
CCCN(CCC)CCCNC(=O)c1ccc2c(Cl)c3c(nc2c1)CCC3	-3	7	15	11	9.6*
C[C@H](CO)N1C[C@H](C)[C@H](CN(C)C(=O)Nc2ccc3c(c2)OCO3)Oc2cc(C#Cc3cccnc3)ccc2S1(=O)=O	.	.	.	8	.
COc1ccc(-c2cc(C(=O)Nc3ccc(Br)cc3)no2)cc1	20*	-10	-4	1	0
Cc1cc(N2CCOCC2)nc2ccc(NC(=S)NCCN(C)C)cc12	1	-10	52*	30	3
Cc1ccc(C(=O)Cn2ncsc2=N)cc1	25*	-5	-1	1	-2
O=C(Nc1c(F)cc(F)cc1Br)c1cc(S(=O)(=O)N2CCN(c3ccccn3)CC2)ccc1F	-2	3	-23	-3	-3
CCCNC(=O)N(C)C[C@H]1Oc2ncc(-c3cccc(C#N)c3)cc2C(=O)N([C@H](C)CO)C[C@H]1C	.	.	.	5	.
SMILES	IMP-1 inhibitor	PvdQ inh	FID counter	RAD54 branch	VIM-2 inh
Cc1cccn2c(=O)c3cc(C(=O)NC4CCCC4)c(=N)n(C4CCCCC4)c3nc12	-2	-18	0	40	2
Cn1nc(-c2ccc(C(=O)N3CCN(Cc4ccccc4)CC3)cc2)c2ccccc2c1=O	-3	-7	-18	1	11*
CC1CCCCN1CC(O)COCCC12CC3CC(CC(C3)C1)C2 (stereo not given)	-1	6	44*	3	3
C[C@@H]1CN([C@H](C)CO)C(=O)Cc2cc(NC(=O)Nc3ccccc3)ccc2O[C@@H]1CN(C)C(=O)Nc1ccccc1	.	.	.	-7	.
COc1ccc(CC(=O)Nc2nc(-c3ccncc3)cs2)cc1	6.7*	-5	-2	.	-3
CCN(CC)S(=O)(=O)c1cccc(C(=O)N/N=C2\CC(=O)CC(C)(C)C2)c1	2	-3	-14	-20	1
CC(C)CC#Cc1cnc2c(c1)C(=O)N([C@H](C)CO)C[C@@H](C)[C@H](CN(C)S(C)(=O)=O)O2	.	.	.	5	.
O=[N+]([O-])c1ccc(-c2cnc3ccccc3n2)cc1	-3	-12	-1	-2	-1
CCCn1c(/C=C/c2cc[n+](C)cc2)nc2ccccc21	-3	-2	0	-8	-1
COC(=O)c1cc(-c2cccc(OC)c2)on1	-1	47*	-3	-6	0
Cc1cc(C)n2nc(C)c(Br)c2n1	-2	-7	-1	-10	-1
N=c1c(C(=O)NCC2CCCO2)cc2c(=O)n3ccccc3nc2n1C1CCCC1 (stereo not given)	-1	-69	-5	14	1
COc1cccc(CNC(=O)C[C@@H]2C=C[C@@H](NS(=O)(=O)c3ccccc3OC)[C@H](CO)O2)c1	.	.	.	0	.
CC(C)c1cc(NCCN2CCOCC2)n2c(nc3ccccc32)c1C#N	.	-12	.	.	.
CCOC(=O)c1c(CC(C)C)csc1/N=C/C1C(=O)CC(C)(C)CC1=O	9.1*	-4	-12	.	-2
Cn1nc(-c2ccc(Cl)cc2)c2cc(C(=O)NCC3CCCO3)sc21 (stereo not given)	-2	-9	-19	4	2
Cc1c(Br)c(=O)oc2c(C)c(O)ccc12	-6	-2	2	.	8.4*
CC1=CC(C)C(C(=O)O)C(C(=O)N2CCN(C)CC2)C1 (stereo not given)	-2	4	-7	.	9.3*
C[C@@H]1CCCCO[C@@H](CN(C)CC2CCCCC2)[C@H](C)CN([C@H](C)CO)C(=O)c2cc(NC(=O)Nc3cccc4ccccc34)ccc2O1	.	.	.	4	.
COc1ccc(N(CC(=O)O)S(=O)(=O)c2ccc(C)cc2)cc1Cl	-1	15	-20	.	11*
COC(=O)C[C@H]1CC[C@H]2[C@@H](COc3ccc(NC(=O)Cc4cccs4)cc3C(=O)N2C)O1	.	.	.	6	.
COc1ccc(C2NCCc3c2[nH]c2ccccc32)cc1COc1ccc(F)cc1 (stereo not given)	-4	39*	25	.	-6
CC(C)(C)C1CCc2c(sc(NC(=O)c3cc(C4CC4)on3)c2C#N)C1 (stereo not given)	4.9*	-2	-3	-6	-5
C[C@@H]1CN([C@@H](C)CO)C(=O)c2cccc(NC(=O)Nc3ccc4c(c3)OCO4)c2O[C@@H]1CN(C)S(=O)(=O)c1ccc(Cl)cc1	.	.	.	-26	.
N#CC1=C(N)Oc2cc(N)ccc2C1c1cccnc1 (stereo not given)	-1	-15	-12	.	-3
Cc1ccc2occ(/C=N/NC(=O)c3ccncc3)c(=O)c2c1	6.4*	-10	-3	8	-4
Cc1ccc2nc3c(cc(C(=O)NCCc4ccccc4)c(=N)n3CCCN3CCOCC3)c(=O)n2c1	-3	-17	31	28	9.6*
